Only some compounds are listed: those with a hit (about 2.6% of all), similar ones and a draw of the others.
PolyA inhibitor: inhibitors of polyadenylation in S. cerevisiae; S. cerevisiae SKY197-pL101 polyadenylation reporter, beta-gal luminescence; efflux-impaired pdr1/pdr3 knockout yeast; score 100 = 6 SD above DMSO; activity score, % at 12 µM; 300,000 tested, 0.02% active; AID 1875;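 active = lowest replicate activity score at least 50, where 100 means six control SD above control mean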;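 note: yeast exposed to compound for 9 h at 30 °C; higher score means more reporter readthrough which indicates perturbed polyadenylation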
T cruzi inh: T. cruzi replication inhibition. 300,000 tested, 1.4% active. inhibition, % (test concentration not listed). AID 1885. T. cruzi beta-gal in NIH3T3, luminescence, 90 h;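 active = mean inhibition across valid replicates above about 55%, limit read from the data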;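 note: signal also drops with host cell toxicity which is not excluded here; higher percent means less beta-gal luminescence so fewer parasites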
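Test system: β-gal T. cruzi (Tulahuen C4) inside NIH/3T3 cells / Quantity: 5,000 cells/well / Measured by: luminescence from GalScreen with 0.05% NP40, read after 60 min / Medium: DMEM plus 2% FBS / Measure: parasite load inhibition, % / Reagent: Tulahuen C4 trypomastigotes, 5000/well / Schedule: co-culture of at least 90 h after 3 h attachment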
CHT allo act: allosteric activators of human choline transporter CHT. 310,000 tested, 0.49% active. B-score at 10 µM. Q9GZV3. CHT-expressing cells, membrane potential dye, choline EC20; stronger effect = higher value; LV-AA mutant CHT in HEK293 cells;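 active = initial fluorescence not abnormally high and integrated response B-score, plate-corrected, over 3 SD above library mean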
Target sequence (Q9GZV3 whole entry, looked up): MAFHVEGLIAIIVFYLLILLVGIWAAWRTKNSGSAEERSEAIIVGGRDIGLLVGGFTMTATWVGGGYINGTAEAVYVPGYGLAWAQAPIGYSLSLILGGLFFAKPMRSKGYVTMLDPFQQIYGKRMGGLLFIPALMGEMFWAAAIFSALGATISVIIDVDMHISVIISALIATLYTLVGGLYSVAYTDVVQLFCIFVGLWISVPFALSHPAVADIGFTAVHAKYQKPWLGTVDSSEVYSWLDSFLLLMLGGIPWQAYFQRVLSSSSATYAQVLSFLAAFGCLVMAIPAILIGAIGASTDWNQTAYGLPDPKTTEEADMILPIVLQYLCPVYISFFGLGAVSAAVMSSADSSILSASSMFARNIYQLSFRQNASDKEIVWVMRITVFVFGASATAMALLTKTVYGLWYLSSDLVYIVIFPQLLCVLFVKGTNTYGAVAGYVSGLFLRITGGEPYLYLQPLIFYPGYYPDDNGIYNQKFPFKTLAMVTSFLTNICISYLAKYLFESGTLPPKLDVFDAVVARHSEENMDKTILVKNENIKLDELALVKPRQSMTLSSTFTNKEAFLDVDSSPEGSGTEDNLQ
CHT block: inhibits the human high affinity choline transporter. 310,000 tested, 0.86% active. Q9GZV3. AID 488975. B-score at 10 µM. CHT-expressing cells, membrane potential dye, choline response; stronger effect = lower value;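 active = B-score over 3 SD under the library average, and starting fluorescence ratio not unusually high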;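 note: choline stimulus applied at its EC90 after an EC20 pre-addition; B-score computed on integrated fluorescence ratio after choline addition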
CHT block conf: human CHT inhibition, confirmatory screen; shares compounds with CHT block; CHT-expressing cells, choline membrane potential dye; LV-to-AA substituted CHT, HEK293 cells; CHT activity remaining % of control (stronger effect = lower value), % at 10 µM; 2,400 tested, 70% active;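 active = choline transporter activity left, mean of duplicates at 10 µM, below buffer-only control mean minus 3 SD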;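 note: depolarization triggered by choline at its EC90 following an EC20 pre-addition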
HEK293 MPD ctr: activity in parental HEK293 cells lacking CHT | shares compounds with CHT block | membrane potential dye, choline response; active = decrease or increase beyond buffer ±3SD | membrane potential ratio readout (active if shifted either direction beyond buffer ±3SD; no single direction) at 10 µM | 2,400 tested, 4% active;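 note: parental cells lack the transporter so any hit is non-specific; ratio is peak minus trough fluorescence over baseline after EC90 choline challenge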
Large screens that a line does not name were inactive (follow-up assays come after a bar, where shown).

CCC(=O)N1CCN(c2ccccc2NC(=O)c2cccs2)CC1	none
COc1cc(C)nc(N2CCCC(C(=O)Nc3cccc(Cl)c3Cl)C2)n1 (stereo not given)	none
CCOc1ccccc1NC(=O)Cn1nnc(C(=O)NCc2ccc3c(c2)OCO3)c1N	none
O=C(Nc1nc2ccc(S(=O)(=O)N3CCCCC3)cc2s1)c1cccnc1	CHT block -5.5 (no result: T cruzi inh) | CHT block conf 49% | HEK293 MPD ctr inactive
Cc1ccc(OCC(=O)NNC(=S)NC(=O)C(C)(C)C)c(Br)c1	CHT block -10 | CHT block conf 55% | HEK293 MPD ctr inactive
O=C(CCc1ccccc1)NNC(=S)NC(=O)c1ccc(Cl)cc1	CHT block -5.7 | CHT block conf 70% | HEK293 MPD ctr inactive
CCOC(=O)C1CCN(C(=O)Cc2c(F)cccc2Cl)CC1	none
O=C(Nc1ncc([N+](=O)[O-])s1)C1CC(=O)N(c2ccc(F)cc2)C1 (stereo not given)	CHT block -6.7 | CHT block conf 40% | HEK293 MPD ctr inactive
COC(=O)c1cn(-c2ccccc2)nc1-c1ccncc1	none
Cc1ccccc1OCc1nc2ccccc2c(=O)n1/N=C/c1c[nH]c2ccccc12	none
CN(CCC#N)C(=O)COC(=O)c1ccccc1C(=O)c1ccc(Cl)c([N+](=O)[O-])c1	CHT block -4.95 | CHT block conf 48.6% | HEK293 MPD ctr inactive
O=C(NC1CCCCCCC1)c1ccc(CNc2c(N3CCOCC3)c(=O)c2=O)cc1	CHT block -9.37 | CHT block conf 12.8% | HEK293 MPD ctr inactive
N#C/C(=N\Nc1ccc(Cl)c(Cl)c1)C(=O)C1CC1	none
O=C(Oc1cccnc1)c1ccc([N+](=O)[O-])cc1	none
O=C(c1ccc(S(=O)(=O)N2CCCCC2)cc1)N(c1ccccn1)C1CCCCC1	none
CCCCNC(=S)Nc1ccc([N+](=O)[O-])cc1	CHT block -9.2 | CHT block conf 35% | HEK293 MPD ctr inactive
CCCn1nc([N+](=O)[O-])c(C(C#N)c2nc3ccccc3s2)c(Cl)c1=O (stereo not given)	CHT block -14 | CHT block conf 17% | HEK293 MPD ctr inactive
Cc1onc(-c2ccccc2Cl)c1C(=O)Oc1cccc2cccnc12	CHT block -5.5 | CHT block conf inactive | HEK293 MPD ctr inactive
Clc1c(-c2nnc3n2CCCCC3)sc2ccccc12	CHT block -5.3 | CHT block conf 36% | HEK293 MPD ctr -8.5
Oc1c(Br)cc(/C=N/NC(=S)NCc2ccco2)cc1Br	CHT block -5.06 | CHT block conf 67.3% | HEK293 MPD ctr inactive
O=C(CCc1ccccc1O)NC1CCCc2ccccc21 (stereo not given)	CHT block -6.2 | CHT block conf inactive | HEK293 MPD ctr inactive
N#CC(c1ccccc1)c1ccc2c(C(F)(F)F)cc(C(F)(F)F)nc2n1 (stereo not given)	CHT block -5.53 | CHT block conf inactive | HEK293 MPD ctr inactive
Cc1noc(NS(=O)(=O)c2ccc(NC(=O)COc3ccc(Cl)cc3Cl)cc2)c1C	CHT block -6.4 | CHT block conf 39% | HEK293 MPD ctr inactive
COc1ccc(C(=O)Nc2nc(CC(=O)NCCc3ccccc3)cs2)cc1	CHT block -5.1 | CHT block conf inactive | HEK293 MPD ctr inactive
S=C(Nc1cccc(Cl)c1)N(CCCN1CCCC1)Cc1cccn1Cc1ccc(Cl)cc1	none
Cc1ccc(-c2cnc(-c3ccccc3C(=O)O)o2)cc1	none
CCN1CCc2c(sc(NC(=O)c3cc4ccccc4cc3OC)c2C(N)=O)C1	T cruzi inh 58
O=[N+]([O-])c1cc(Cc2ccccc2)cc(C=Nc2ccc(N3CCOCC3)cc2)c1O	CHT block -5.9 | CHT block conf 66% | HEK293 MPD ctr inactive
c1ccc(CN2CCN(c3nc4ccccc4n4cnnc34)CC2)cc1	CHT block -5.5 | CHT block conf 59% | HEK293 MPD ctr inactive
O=C(Cc1ccc(-n2c(=O)c3ccccc3n(Cc3ccccc3F)c2=O)cc1)NCC1CCCO1 (stereo not given)	CHT block -7.8 | CHT block conf 41% | HEK293 MPD ctr inactive
O=C(NNC(=S)Nc1ccc(F)cc1)C1CC1c1ccc(Cl)cc1 (stereo not given)	CHT block -9.8 | CHT block conf 14% | HEK293 MPD ctr inactive
Cc1ccc(N2CCN(C(=O)C3CCCN(c4ncnc5c4nc4n5CCCCC4)C3)CC2)c(C)c1 (stereo not given)	CHT block -5.94 | CHT block conf 45.1% | HEK293 MPD ctr inactive
Nc1cc(-c2ccccc2)nn1Cc1ccccc1	none
CSc1ccccc1C(=O)N(C)Cc1ccccc1	none
Cc1cc(Cl)ccc1OC(C)C(=O)Nc1ccc(S(=O)(=O)Nc2cnc3ccccc3n2)cc1 (stereo not given)	CHT block -11.1 | CHT block conf 42.7% | HEK293 MPD ctr inactive
CC1CCCC(C)N1CCCNC(=O)CN1C(=O)c2cccnc2Oc2ccc(Cl)cc21 (stereo not given)	CHT block -7.09 | CHT block conf 18.6% | HEK293 MPD ctr inactive
CCN(CC)CCCN(C(=O)c1ccco1)c1nc(-c2ccc(Cl)cc2)cs1	T cruzi inh 58.8, CHT block -6.28 | CHT block conf 37.5% | HEK293 MPD ctr inactive
CC1CN(CCOc2ccc([N+](=O)[O-])cc2)CC(C)O1 (stereo not given)	none
Cc1cc(S(=O)(=O)NCc2ccncc2)c(C)cc1Br	CHT block -5 | CHT block conf 67% | HEK293 MPD ctr inactive
O=C(NCC(=O)N1CCN(c2ccccc2)CC1)c1ccc(Br)o1	none
CCN1CCN(c2ncnc3scc(-c4ccc(OC)cc4)c23)CC1	CHT block -5.3 | CHT block conf 51% | HEK293 MPD ctr inactive
O=C(O)CC1=C(O)C(=O)N(c2ccccc2)C1c1ccc(Cl)cc1 (stereo not given)	none
COc1ccc(S(=O)(=O)N2CCCC(C(=O)N3CCOCC3)C2)cc1OC (stereo not given)	none
O=C(O)CSc1nnc(NC(=O)CN2CCOCC2)s1	none
CC(C(=O)NC1CCCCCC1)N(c1ccccc1)S(C)(=O)=O (stereo not given)	CHT block -12 | CHT block conf inactive | HEK293 MPD ctr inactive
COc1ccc(NC(=O)CN2CCN(CC(=O)Nc3ccc(OC)cc3)CC2)cc1	none
COC(=O)c1ccc(NC(=O)CCC(=O)c2ccc(F)cc2)cc1	PolyA inhibitor inconclusive
CCCCn1nc2cc(C(=O)N[C@H](C)C3CCCCC3)ccc2c1OCC	CHT block -11.2 | CHT block conf 5.4% | HEK293 MPD ctr inactive
Cc1ccsc1C1Nc2ccc3ncccc3c2C2=C1C(=O)CCC2 (stereo not given)	none

Screens: PubChem BioAssay, several laboratories
